Reference: ChEMBL document CHEMBL1949626, “Ultrasound-assisted bismuth nitrate-induced green synthesis of novel pyrrole derivatives and their biological evaluation as anticancer agents” (Eur J Med Chem, 2012)
The source made the active and inactive calls. The calls are words filed in the database; no cut-off is given here.

Tests used:
[1] = system: NIH3T3; assay: Cytotoxicity against […] cells after 48 hrs by sulforhodamine B assay; format: functional, cell-based; details: Mus musculus, NIH3T3, 48 h
Summary of the method: (§1)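 Cells seeded at 5000/well, incubated overnight at 37 °C, then exposed 48 h to 0.1 µM-100 µM compound from DMSO stock (final DMSO ≤0.25%); 0.25% DMSO vehicle and 10 μM doxorubicin controls. Fixed, stained with sulforhodamine B, absorbance normalized to untreated cells; 4-parameter logistic fit gives IC50, mean ± SD of two independent assays.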

[2] = system: HT-29; assay: Cytotoxicity against human HT-29 cells after 48 hrs by sulforhodamine B assay; format: functional, cell-based; details: HT-29, 48 h; summary of the method: as §1
[3] = Cytotoxicity against mouse Hepa1-6 cells after 48 hrs by sulforhodamine B assay; details: Hepa1-6, 48 h
[4] = system: Caco-2; assay: Cytotoxicity against human Caco2 cells after 48 hrs by sulforhodamine B assay; format: functional, cell-based; details: Caco-2, 48 h; summary of the method: as §1
[5] = system: HepG2; assay: Cytotoxicity against human HepG2 cells after 48 hrs by sulforhodamine B assay; format: functional, cell-based; details: HepG2, 48 h; summary of the method: as §1
[6] = system: HeLa; assay: Cytotoxicity against human HeLa cells after 48 hrs by sulforhodamine B assay; format: functional, cell-based; summary of the method: as §1
[7] = system: Hepatocyte; assay: Cytotoxicity against CD1 mouse hepatocytes at 10 uM after 48 hrs by MTS assay; format: cell-based
Summary of the method: (§2)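 Fresh CD-1 mouse hepatocytes (Williams' E medium) or Hepa1-6 (DMEM, 10% FBS), plated, incubated overnight at 37 °C; media refreshed, then 0.5, 2.5, 5 and 10 μM compound for 48 h. MTS reagent added for 4 h at 37 °C, 5% CO2; A490 normalized to untreated cells. Two independent experiments in duplicate, mean ± SD.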

[8] = system: HepG2; assay: Inhibition of anchorage-independent growth of human HepG2 cells at 12.5 uM after 7 days by soft agar colony formation assay; format: functional; details: HepG2, 168 h, read-out: GI
Summary of the method: (§3)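 HepG2 at 5000 cells/well in top soft agar, exposed to compound for 7 days with compound and fresh medium replaced once on day 4. Agar solubilized on day 7 and cells quantified by fluorescence (485–520 nm filters). Duplicate wells per dose, SD shown.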

[9] = system: HepG2; assay: Cytotoxicity against human HepG2 cells at 2 times IC50 after 72 hrs by sulforhodamine B assay; format: functional
Summary of the method: (§4)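 HepG2 seeded at 5000 cells/well and treated at twice each compound's calculated IC50 for 24, 48 or 72 h. Cells fixed and viability read by SRB absorbance, normalized to untreated. Three independent experiments run in duplicate; mean ± SD.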

[10] = system: HepG2; assay: Induction of apoptosis in human HepG2 cells assessed as increase in DNA fragmentation by TUNEL assay; format: functional, cell-based
[11] = system: HepG2; assay: Cytotoxicity against human HepG2 cells at 2 times IC50 after 48 hrs by sulforhodamine B assay; format: functional; summary of the method: as §4
[12] = system: Hepa1-6; assay: Cytotoxicity against […] cells at 2.5 to 5 uM after 48 hrs by MTS assay; format: functional, cell-based; summary of the method: as §2
[13] = system: HepG2; assay: Cytotoxicity against human HepG2 cells at 2 times IC50 after 24 hrs by sulforhodamine B assay; format: functional; summary of the method: as §4
[14] = system: HepG2; assay: Induction of apoptosis in human HepG2 cells assessed as increase in caspase3/7 activity; format: functional, cell-based
[15] = system: HepG2; assay: Inhibition of anchorage-independent growth of human HepG2 cells at 25 uM after 7 days by soft agar colony formation assay; format: functional; details: HepG2, 168 h, read-out: GI; summary of the method: as §3
[16] = Cytotoxicity against […] cells after 48 hrs by sulforhodamine B assay; format: functional, cell-based; details: Hepa1-6, 48 h; summary of the method: as §1
[17] = Cytotoxicity against mouse Hepa1-6 cells at 50 uM after 48 hrs by sulforhodamine B assay
[18] = system: Hepa1-6; assay: Cytotoxicity against mouse Hepa1-6 cells at 2.5 to 5 uM after 48 hrs by MTS assay

c1ccn(C23CC4CC(CC(C4)C2)C3)c1
IC50 [1]: 24 µM | IC50 [2]: 11.9 µM | IC50 [3]: 19.9 µM | IC50 [4]: > 50 µM | IC50 [5]: 38.6 µM | IC50 [6]: 12.9 µM

c1ccc2c(c1)ccc1cc(-n3cccc3)ccc12
Activity [7]: Non-toxic | IC50 [1]: 2.1 µM | IC50 [2]: > 50 µM | inhibition of growth at 12.5 µM [8]: > 80% | Activity [9]: >50% | Activity [10]: inactive | Activity [11]: >50% | IC50 [4]: > 50 µM | Activity [12]: Active | Activity [13]: 20% | IC50 [5]: 13.4 µM | Activity [14]: inactive | inhibition of growth at 25 µM [15]: > 60% | IC50 [16]: 3.9 µM | IC50 [6]: > 50 µM

c1ccc2c(c1)ccc1c3ccccc3c(-n3cccc3)cc21
Activity [17]: 50% | IC50 [1]: > 50 µM | IC50 [2]: > 50 µM | IC50 [3]: 0.7 µM | IC50 [4]: > 50 µM | IC50 [5]: > 50 µM | IC50 [6]: > 50 µM

c1cnc2c(c1)cc(-n1cccc1)c1cccnc12
Activity [7]: Non-toxic | IC50 [1]: 1.9 µM | IC50 [2]: 4.2 µM | inhibition of growth at 12.5 µM [8]: > 80% | IC50 [3]: 3.4 µM | Activity [18]: Active | Activity [9]: >50% | Activity [10]: inactive | Activity [11]: >50% | Activity [13]: 20% | IC50 [5]: 3 µM | Activity [14]: inactive | inhibition of growth at 25 µM [15]: > 60% | IC50 [6]: 27.9 µM

c1cc2ccc3ccc(-n4cccc4)c4ccc(c1)c2c34
IC50 [2]: 24.3 µM | IC50 [4]: > 50 µM | IC50 [5]: > 50 µM | IC50 [6]: 17.7 µM
